pEC50, pIC50: −log10 of the molar value.
Columns and labels:
[1] = target: T1, Metabotropic glutamate receptor 6 (Homo sapiens, UniProt O15303); assay: Agonistic activity at mGlu6 receptor expressed in CHO cells; type: functional, cell-based
How it was run: (§1)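 CHO cells expressing the receptor were kept at 37 °C in DMEM with 2 mM glutamine, 1% proline and 10% dialyzed FCS, and plated 2 days before assay. Cells were incubated 10 min in PBS with ligand, 10 µM forskolin and 1 mM IBMX, and cAMP was measured by RIA. Agonism is inhibition of forskolin-induced cAMP versus buffer-only control.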

[2] = target: T2, Metabotropic glutamate receptor 2 (Homo sapiens, UniProt Q14416); assay: Agonistic activity at mGlu2 receptor expressed in CHO cells; type: functional, cell-based; how it was run: as §1
T2 sequence (Q14416 whole entry): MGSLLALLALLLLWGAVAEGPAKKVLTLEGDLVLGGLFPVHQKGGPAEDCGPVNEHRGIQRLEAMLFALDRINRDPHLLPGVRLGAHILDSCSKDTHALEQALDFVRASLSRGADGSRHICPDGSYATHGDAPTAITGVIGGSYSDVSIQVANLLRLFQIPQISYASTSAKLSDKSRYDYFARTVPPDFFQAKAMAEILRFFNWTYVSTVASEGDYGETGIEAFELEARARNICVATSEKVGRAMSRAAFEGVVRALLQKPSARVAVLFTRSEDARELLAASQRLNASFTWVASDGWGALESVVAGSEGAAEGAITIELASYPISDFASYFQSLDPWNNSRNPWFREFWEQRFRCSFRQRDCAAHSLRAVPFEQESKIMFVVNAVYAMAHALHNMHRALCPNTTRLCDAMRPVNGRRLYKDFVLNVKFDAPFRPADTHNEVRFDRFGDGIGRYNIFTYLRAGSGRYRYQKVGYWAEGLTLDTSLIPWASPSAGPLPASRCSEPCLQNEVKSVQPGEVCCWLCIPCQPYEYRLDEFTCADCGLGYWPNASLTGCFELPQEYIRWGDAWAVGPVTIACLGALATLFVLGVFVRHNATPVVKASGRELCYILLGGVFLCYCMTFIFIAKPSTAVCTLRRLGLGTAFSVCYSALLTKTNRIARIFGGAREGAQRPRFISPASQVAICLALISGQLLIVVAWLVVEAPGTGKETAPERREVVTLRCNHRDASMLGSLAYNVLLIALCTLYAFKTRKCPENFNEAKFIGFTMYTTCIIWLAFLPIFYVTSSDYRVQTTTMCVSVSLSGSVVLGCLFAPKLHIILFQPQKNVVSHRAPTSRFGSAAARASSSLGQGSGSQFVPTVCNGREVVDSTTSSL

[3] = target: T3, Metabotropic glutamate receptor 4 (Homo sapiens, UniProt Q14833); assay: Agonistic activity at mGlu4a receptor expressed in CHO cells; type: functional, cell-based; how it was run: as §1
T3 sequence (Q14833 whole entry): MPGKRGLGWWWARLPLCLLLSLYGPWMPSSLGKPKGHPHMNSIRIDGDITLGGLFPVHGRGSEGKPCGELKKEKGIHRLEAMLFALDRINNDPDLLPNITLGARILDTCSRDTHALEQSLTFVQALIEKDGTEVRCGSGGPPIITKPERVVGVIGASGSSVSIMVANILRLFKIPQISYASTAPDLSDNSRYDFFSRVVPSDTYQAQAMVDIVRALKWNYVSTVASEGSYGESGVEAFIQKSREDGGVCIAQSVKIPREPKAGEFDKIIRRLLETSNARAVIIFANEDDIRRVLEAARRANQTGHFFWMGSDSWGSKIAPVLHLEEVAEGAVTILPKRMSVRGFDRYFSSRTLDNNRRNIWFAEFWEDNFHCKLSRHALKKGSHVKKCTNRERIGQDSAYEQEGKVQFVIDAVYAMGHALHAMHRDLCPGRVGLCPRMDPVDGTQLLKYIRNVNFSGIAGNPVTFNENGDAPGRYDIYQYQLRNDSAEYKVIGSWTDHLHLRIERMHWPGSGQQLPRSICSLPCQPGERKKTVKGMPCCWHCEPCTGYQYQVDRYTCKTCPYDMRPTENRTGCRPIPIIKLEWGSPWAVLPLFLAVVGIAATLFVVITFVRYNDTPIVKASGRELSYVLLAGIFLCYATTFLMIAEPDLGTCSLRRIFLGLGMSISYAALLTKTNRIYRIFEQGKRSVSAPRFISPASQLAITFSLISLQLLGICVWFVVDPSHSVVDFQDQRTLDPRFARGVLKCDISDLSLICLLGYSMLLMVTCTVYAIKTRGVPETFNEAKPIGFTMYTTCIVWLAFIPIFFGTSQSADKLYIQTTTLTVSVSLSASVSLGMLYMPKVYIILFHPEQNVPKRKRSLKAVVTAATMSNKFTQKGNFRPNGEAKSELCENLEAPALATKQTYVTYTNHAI

[4] = target: T4, Metabotropic glutamate receptor 1 (Homo sapiens, UniProt Q13255); assay: Agonistic activity at mGlu1-alpha receptor expressed in CHO cells; type: functional, cell-based
T4 sequence (Q13255 whole entry): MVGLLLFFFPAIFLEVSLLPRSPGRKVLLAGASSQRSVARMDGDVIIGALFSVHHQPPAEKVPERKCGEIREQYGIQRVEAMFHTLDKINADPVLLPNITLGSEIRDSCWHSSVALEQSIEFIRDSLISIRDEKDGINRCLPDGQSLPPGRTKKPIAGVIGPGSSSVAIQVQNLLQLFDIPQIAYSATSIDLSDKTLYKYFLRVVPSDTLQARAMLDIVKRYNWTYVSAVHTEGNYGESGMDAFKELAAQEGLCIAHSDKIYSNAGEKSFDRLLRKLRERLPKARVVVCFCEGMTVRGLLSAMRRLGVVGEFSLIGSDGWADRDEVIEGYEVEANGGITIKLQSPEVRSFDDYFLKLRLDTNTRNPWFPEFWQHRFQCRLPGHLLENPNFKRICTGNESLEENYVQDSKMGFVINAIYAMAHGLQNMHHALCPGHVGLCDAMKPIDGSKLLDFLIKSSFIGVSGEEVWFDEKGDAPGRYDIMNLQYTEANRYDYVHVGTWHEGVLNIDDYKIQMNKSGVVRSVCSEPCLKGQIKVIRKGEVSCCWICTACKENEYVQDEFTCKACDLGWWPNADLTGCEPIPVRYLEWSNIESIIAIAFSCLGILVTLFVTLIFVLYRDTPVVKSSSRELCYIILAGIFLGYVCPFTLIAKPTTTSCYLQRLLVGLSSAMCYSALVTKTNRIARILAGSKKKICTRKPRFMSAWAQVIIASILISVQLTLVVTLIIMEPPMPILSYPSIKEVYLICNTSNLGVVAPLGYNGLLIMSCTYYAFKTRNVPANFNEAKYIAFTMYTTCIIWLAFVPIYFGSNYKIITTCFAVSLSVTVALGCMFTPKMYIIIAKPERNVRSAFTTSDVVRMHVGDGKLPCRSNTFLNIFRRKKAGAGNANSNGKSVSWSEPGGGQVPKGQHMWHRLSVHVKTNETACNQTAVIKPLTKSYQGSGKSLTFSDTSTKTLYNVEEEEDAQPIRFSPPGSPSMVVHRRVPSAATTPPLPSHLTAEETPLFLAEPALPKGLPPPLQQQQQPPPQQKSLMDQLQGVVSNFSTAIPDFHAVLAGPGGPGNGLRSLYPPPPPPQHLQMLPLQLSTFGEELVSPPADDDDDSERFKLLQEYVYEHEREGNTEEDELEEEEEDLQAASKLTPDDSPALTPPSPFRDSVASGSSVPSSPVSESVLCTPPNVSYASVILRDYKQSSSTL

[5] = target: T1, Metabotropic glutamate receptor 6; assay: Agonist activity of the compound at Metabotropic Excitatory Amino acid Receptors Expressed in CHO cells. mGlu6; type: functional, cell-based
How it was run: (§2)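 CHO cells expressing mGlu2, mGlu4a or mGlu6, seeded 2 days before assay. Incubated 10 min in PBS with ligand, 10 µM forskolin and 1 mM IBMX. […] EC50 from dose-response, mean ± SEM of at least two independent experiments.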

[6] = target: T2, Metabotropic glutamate receptor 2; assay: Agonist activity of the compound at Metabotropic Excitatory Amino acid Receptors Expressed in CHO cells. mGlu2; type: functional, cell-based
How it was run: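 CHO cells expressing mGlu2, mGlu4a or mGlu6, seeded 2 days before assay. Incubated 10 min in PBS with ligand, 10 µM forskolin and 1 mM IBMX. EC50 from dose-response, mean ± SEM of at least two independent experiments.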

[7] = target: T4, Metabotropic glutamate receptor 1; assay: Agonist activity of the compound at Metabotropic Excitatory Amino acid Receptors Expressed in CHO cells. mGlu1-alpha; type: functional, cell-based
How it was run: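 CHO cells stably expressing mGlu1α, seeded 2 days before assay and labelled with [3H]inositol (1 µCi/mL) for 24 h. Ligand in PBS-LiCl for 20 min; total [3H]inositol mono-, bis- and trisphosphates by ion-exchange chromatography, fold over buffer-only control. EC50 from dose-response, mean ± SEM of at least two independent experiments.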

[8] = target: Glutamate receptor ionotropic, kainate; assay: The compound was evaluated for agonist to competitive inhibition of radioligand ([3H]- kainic acid ) at Ionotropic glutamate receptor kainate; type: functional
[9] = target: Glutamate receptor ionotropic, AMPA (Rattus norvegicus, UniProt P19490+P19491+P19492+P19493); assay: Agonistic activity at Ionotropic glutamate receptor AMPA of rat brain membrane using [3H]AMPA as radioligand; type: functional
Glutamate NMDA receptor [10] = assay: The compound was evaluated for agonist activity at NMDA receptor in rat cortical wedge preparation; type: functional
How it was run: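 Rat cortical wedge under superfusion. Test and standard compounds were dissolved in the superfusion medium, and the potential difference between the recording and reference electrodes was charted.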

Glutamate NMDA receptor [11] = assay: Agonistic activity at NMDA receptor of rat brain membrane using [3H]MK-801 as radioligand; type: functional
How it was run: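 Rat brain membranes were prepared per Ransom and Stec. [3H]MK-801 binding was run on fully stimulated membranes, with incubation lengthened to 4 h.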

[12] = target: T3, Metabotropic glutamate receptor 4; assay: Agonist activity of the compound at Metabotropic Excitatory Amino acid Receptors Expressed in CHO cells. mGlu4a; type: functional, cell-based; how it was run: as §2

T1 sequence (O15303 whole entry): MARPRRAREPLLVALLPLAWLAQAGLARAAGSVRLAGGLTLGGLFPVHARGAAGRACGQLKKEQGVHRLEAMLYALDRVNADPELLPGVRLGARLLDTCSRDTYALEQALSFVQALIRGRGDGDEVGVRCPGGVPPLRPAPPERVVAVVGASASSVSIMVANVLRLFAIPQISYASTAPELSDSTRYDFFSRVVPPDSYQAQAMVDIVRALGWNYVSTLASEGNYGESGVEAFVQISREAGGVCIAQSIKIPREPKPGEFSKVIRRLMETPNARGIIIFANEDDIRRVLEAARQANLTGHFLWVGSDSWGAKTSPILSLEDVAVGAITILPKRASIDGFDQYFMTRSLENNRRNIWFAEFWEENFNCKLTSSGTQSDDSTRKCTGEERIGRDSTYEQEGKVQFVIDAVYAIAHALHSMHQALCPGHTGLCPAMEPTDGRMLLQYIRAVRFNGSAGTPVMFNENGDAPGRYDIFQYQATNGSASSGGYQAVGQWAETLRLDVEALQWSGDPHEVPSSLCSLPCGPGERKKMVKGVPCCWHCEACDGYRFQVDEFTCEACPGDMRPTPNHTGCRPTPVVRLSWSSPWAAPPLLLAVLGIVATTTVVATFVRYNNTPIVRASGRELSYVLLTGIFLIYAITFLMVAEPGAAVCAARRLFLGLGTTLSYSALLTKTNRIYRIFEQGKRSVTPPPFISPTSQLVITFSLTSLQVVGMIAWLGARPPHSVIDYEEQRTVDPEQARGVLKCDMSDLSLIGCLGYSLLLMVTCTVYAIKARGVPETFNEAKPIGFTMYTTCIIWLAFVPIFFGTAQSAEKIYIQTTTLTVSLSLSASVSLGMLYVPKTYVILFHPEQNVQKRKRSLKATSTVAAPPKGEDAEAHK

| pEC50 [1] | pEC50 [2] | pEC50 [4] | SMILES | also measured |
| --- | --- | --- | --- | --- |
| 4.09 | < 3.00 | < 3.00 | Cc1onc(O)c1CCC(N)C(=O)O (stereo not drawn) | pEC50 [3]: < 2.52 |
| < 3.00 | < 3.00 | < 3.00 | NC(CCCCC(=O)O)C(=O)O (stereo not drawn) | – |
| < 3.00 | < 3.00 | < 3.00 | Cc1o[nH]c(=O)c1CCCCC(N)C(=O)O (stereo not drawn) | – |
| – | – | – | Cc1onc(O)c1C[C@@H](N)C(=O)O | pEC50 [5]: < 3.00; pEC50 [6]: < 3.00; pEC50 [7]: < 3.00 |
| – | – | – | Cc1o[nH]c(=O)c1C(N)C(=O)O (stereo not drawn) | pIC50 [8]: < 4.00; pIC50 [9]: < 4.00; pEC50 [5]: < 3.00; pEC50 [7]: < 3.00; pEC50 (Glutamate NMDA receptor [10]): 4.92; pIC50 (Glutamate NMDA receptor [11]): < 4.00 |
| < 3.00 | < 3.00 | < 3.00 | NC(CCCCCC(=O)O)C(=O)O (stereo not drawn) | – |
| 3.39 | < 3.00 | < 3.00 | Cc1onc(O)c1CCCC(N)C(=O)O (stereo not drawn) | pEC50 [3]: < 2.52 |
| – | – | – | Cc1onc(O)c1C[C@H](N)C(=O)O [(S)-AMPA] | pEC50 [5]: 3.66; pEC50 [12]: < 2.52; pEC50 [6]: < 3.00; pEC50 [7]: < 3.00 |

| SMILES | pEC50 [1] | pEC50 [2] | pEC50 [4] | also measured |
| --- | --- | --- | --- | --- |
| N[C@H](CCCC(=O)O)C(=O)O | < 3.00 | < 3.00 | < 3.00 | – |
| N[C@@H](CCCC(=O)O)C(=O)O [(S)-2-AMINOADIPIC ACID] | 3.85 | 4.46 | < 3.00 | pEC50 [3]: < 2.52 |
| N[C@@H](CC(=O)O)C(=O)O [ASPARTIC ACID] | < 3.00 | < 3.00 | < 3.00 | – |
| N[C@H](CC(=O)O)C(=O)O [D-ASPARTATE] | < 3.00 | < 3.00 | < 3.00 | – |
